In general, IC50 refers to the concentration at which inhibition is half-maximal. A higher IC50 goes with weaker potency.

Some results are limits rather than exact numbers.

In one assay the test system is KYSE-520 cell line. The assay can be described thus: Growth inhibition of human KYSE520 cells measured after 4 days by WST8 assay. The settings on record: KYSE-520, 96 h.
Another assay concerns MV4-11. Put plainly: Growth inhibition of human MV4-11 cells measured after 4 days by WST8 assay. The settings on record: MV4-11, 96 h. (Tetrazolium dyes change colour on reduction, which living cells bring about.)
Assay [1] deals with T1, von Hippel-Lindau disease tumor suppressor/Tyrosine-protein phosphatase non-receptor type 11 (Homo sapiens, UniProt Q06124+P40337). The assay can be described thus: Protac activity at VHL1/SHP2 in human KYSE520 cells assessed as induction of SHP2 degradation at 0.1 uM measured after 6 hrs by Western blot analysis relative to control. It is filed as cell-based. The essentials:
(§1)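 KYSE520 cells in RPMI 1640 + 10% FBS, 37 °C, 5% CO2, were exposed to degrader for 6 h. SHP2 was measured by Western blot and densitometry, with background-subtracted band normalized to net GAPDH band. Values are the average of three independent experiments.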
A general note: Immunoblotting shows a protein as a band on a membrane.

The target of assay [2] is T1, von Hippel-Lindau disease tumor suppressor/Tyrosine-protein phosphatase non-receptor type 11. The assay can be described thus: Protac activity at VHL1/SHP2 in human KYSE520 cells assessed as induction of SHP2 degradation at 1 uM measured after 6 hrs by Western blot analysis relative to control. Format: cell-based. Summed up:
as §1

Assay [3] shares this target. Put plainly: Protac activity at VHL1/SHP2 in human MV4-11 cells assessed as induction of SHP2 degradation at 0.1 uM measured after 24 hrs by Western blot analysis relative to control. It is filed as cell-based. Summed up: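 MV4;11 cells in IMDM + 10% FBS were exposed to degrader for 24 h. SHP2 was quantified by Western blot densitometry, with background-subtracted band divided by net GAPDH loading-control band. Average of three independent experiments.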

T1 sequence (P40337 whole entry partner): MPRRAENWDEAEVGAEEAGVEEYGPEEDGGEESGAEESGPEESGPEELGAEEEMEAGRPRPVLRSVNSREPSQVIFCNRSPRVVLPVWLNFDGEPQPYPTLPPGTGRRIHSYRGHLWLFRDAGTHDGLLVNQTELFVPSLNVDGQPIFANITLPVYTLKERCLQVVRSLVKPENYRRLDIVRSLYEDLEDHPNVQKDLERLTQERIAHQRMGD
T1 sequence (Q06124 2-593 limits assumed): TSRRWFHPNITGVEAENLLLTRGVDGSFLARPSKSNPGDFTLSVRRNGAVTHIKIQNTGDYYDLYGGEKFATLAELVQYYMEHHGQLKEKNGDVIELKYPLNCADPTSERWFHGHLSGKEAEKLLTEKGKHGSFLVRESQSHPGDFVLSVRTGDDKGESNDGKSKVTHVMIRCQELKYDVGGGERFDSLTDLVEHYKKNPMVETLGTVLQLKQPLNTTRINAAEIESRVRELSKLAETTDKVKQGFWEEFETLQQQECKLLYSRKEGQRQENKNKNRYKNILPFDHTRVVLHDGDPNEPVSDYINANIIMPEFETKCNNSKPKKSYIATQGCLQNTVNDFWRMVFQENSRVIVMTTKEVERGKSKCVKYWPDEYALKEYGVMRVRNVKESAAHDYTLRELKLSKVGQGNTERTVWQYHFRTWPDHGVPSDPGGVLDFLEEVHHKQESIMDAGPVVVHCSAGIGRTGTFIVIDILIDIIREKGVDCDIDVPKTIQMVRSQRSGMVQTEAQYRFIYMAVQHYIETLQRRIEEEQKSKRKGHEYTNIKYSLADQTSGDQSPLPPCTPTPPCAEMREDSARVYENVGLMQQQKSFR

Take `CC1(N)CCN(c2cnc(-c3cccc(Cl)c3Cl)c(N)n2)CC1`: the IC50 in the assay with KYSE-520 cell line was 18.2 µM; with MV4-11, 1 µM.
On to `CC(=O)Nc1cccc(Sc2ncc(N3CCC(C)(N)CC3)nc2N)c1Cl`, for which the IC50 with KYSE-520 cell line came out at 39.4 µM; in the assay on MV4-11, 6.6 µM.
Regarding `Cc1ncsc1-c1ccc([C@H](C)NC(=O)[C@@H]2C[C@@H](O)CN2C(=O)[C@@H](NC(=O)CCCCCCCCCCCNC(=O)CCC(=O)Nc2cccc(Sc3ncc(N4CCC(C)(N)CC4)nc3N)c2Cl)C(C)(C)C)cc1`, the Activity in assay [1] and in assay [2] was > 95% each time.
As to `Cc1ncsc1-c1ccc([C@H](C)NC(=O)[C@@H]2C[C@@H](O)CN2C(=O)[C@@H](NC(=O)CCCCCCCCCCNC(=O)CCC(=O)Nc2cccc(Sc3ncc(N4CCC(C)(N)CC4)nc3N)c2Cl)C(C)(C)C)cc1`, the Activity in assay [1] and in assay [2] was > 95% each time.
Turning to `Cc1ncsc1-c1ccc([C@H](C)NC(=O)[C@@H]2C[C@@H](O)CN2C(=O)[C@@H](NC(=O)CCCCCCCOc2ccc(NC(=O)CCC(=O)Nc3cccc(Sc4ncc(N5CCC(C)(N)CC5)nc4N)c3Cl)cc2)C(C)(C)C)cc1`, the Activity in assay [1], in assay [2] and in assay [3] was > 95% each time.
Regarding `Cc1ncsc1-c1ccc([C@H](C)NC(=O)[C@@H]2C[C@@H](O)CN2C(=O)[C@@H](NC(=O)CCNC(=O)CC(=O)Nc2cccc(Sc3ncc(N4CCC(C)(N)CC4)nc3N)c2Cl)C(C)(C)C)cc1`, the results for the Activity in assay [1] and in assay [2] were 4% and 0%, respectively.
In the case of `Cc1ncsc1-c1ccc([C@H](C)NC(=O)[C@@H]2C[C@@H](O)CN2C(=O)[C@@H](NC(=O)CCCCCCCCCCCCCCC(=O)Nc2cccc(Sc3ncc(N4CCC(C)(N)CC4)nc3N)c2Cl)C(C)(C)C)cc1` (single isomer, unassigned), the values for the Activity in assay [1], in assay [2] and in assay [3] were 62%, 90% and 8%, respectively.
For `Cc1ncsc1-c1ccc([C@H](C)NC(=O)[C@@H]2C[C@@H](O)CN2C(=O)[C@@H](NC(=O)CCCCCCCCCCCN2CCN(CC(=O)Nc3cccc(Sc4ncc(N5CCC(C)(N)CC5)nc4N)c3Cl)CC2)C(C)(C)C)cc1` (single isomer, unassigned), the figures for the Activity in assay [1], in assay [2] and in assay [3] were 80%, > 95% and 6%, respectively.
For the molecule `Cc1ncsc1-c1ccc([C@H](C)NC(=O)[C@@H]2C[C@@H](O)CN2C(=O)[C@@H](NC(=O)CCCCCCCCCCCNC(=O)CC(=O)Nc2cccc(Sc3ncc(N4CCC(C)(N)CC4)nc3N)c2Cl)C(C)(C)C)cc1` (single isomer, unassigned), the Activity was > 95% in assay [1] and 93% in assay [2].
In the case of `Cc1ncsc1-c1ccc([C@H](C)NC(=O)[C@@H]2C[C@@H](O)CN2C(=O)[C@@H](NC(=O)CCCCCCCCCCCNC(=O)CCCC(=O)Nc2cccc(Sc3ncc(N4CCC(C)(N)CC4)nc3N)c2Cl)C(C)(C)C)cc1` (single isomer, unassigned), the Activity in assay [1] and in assay [2] was > 95% each time.
Regarding `Cc1ncsc1-c1ccc([C@H](C)NC(=O)[C@@H]2C[C@@H](O)CN2C(=O)[C@@H](NC(=O)CCCCCCCCCCN2CCN(CC(=O)Nc3cccc(Sc4ncc(N5CCC(C)(N)CC5)nc4N)c3Cl)CC2)C(C)(C)C)cc1` (single isomer, unassigned), the Activity was 85% in assay [1], > 95% in assay [2] and 47% in assay [3].
As to `Cc1ncsc1-c1ccc([C@H](C)NC(=O)[C@@H]2C[C@@H](O)CN2C(=O)[C@@H](NC(=O)CCCCCCCCCCNC(=O)CC(=O)Nc2cccc(Sc3ncc(N4CCC(C)(N)CC4)nc3N)c2Cl)C(C)(C)C)cc1` (single isomer, unassigned), the Activity in assay [1] and in assay [2] was > 95% in each case.
Turning to `Cc1ncsc1-c1ccc([C@H](C)NC(=O)[C@@H]2C[C@@H](O)CN2C(=O)[C@@H](NC(=O)CCCCCCCCCN2CCN(C(=O)CCC(=O)Nc3cccc(Sc4ncc(N5CCC(C)(N)CC5)nc4N)c3Cl)CC2)C(C)(C)C)cc1` (single isomer, unassigned), the Activity in assay [1], in assay [2] and in assay [3] was > 95% each time.
Turning to `Cc1ncsc1-c1ccc([C@H](C)NC(=O)[C@@H]2C[C@@H](O)CN2C(=O)[C@@H](NC(=O)CCCCCCCCCNC(=O)CC(=O)Nc2cccc(Sc3ncc(N4CCC(C)(N)CC4)nc3N)c2Cl)C(C)(C)C)cc1` (single isomer, unassigned), the Activity in assay [1] and in assay [2] was > 95% each time.
Take `Cc1ncsc1-c1ccc([C@H](C)NC(=O)[C@@H]2C[C@@H](O)CN2C(=O)[C@@H](NC(=O)CCCCCCCCNC(=O)CC(=O)Nc2cccc(Sc3ncc(N4CCC(C)(N)CC4)nc3N)c2Cl)C(C)(C)C)cc1` (single isomer, unassigned): the Activity was 81% in assay [1] and 80% in assay [2].
`Cc1ncsc1-c1ccc([C@H](C)NC(=O)[C@@H]2C[C@@H](O)CN2C(=O)[C@@H](NC(=O)CCCCCCCNC(=O)CC(=O)Nc2cccc(Sc3ncc(N4CCC(C)(N)CC4)nc3N)c2Cl)C(C)(C)C)cc1` (single isomer, unassigned): the Activity stood at 20% in assay [1] and 14% in assay [2].
With `Cc1ncsc1-c1ccc([C@H](C)NC(=O)[C@@H]2C[C@@H](O)CN2C(=O)[C@@H](NC(=O)CCCCCCNC(=O)CC(=O)Nc2cccc(Sc3ncc(N4CCC(C)(N)CC4)nc3N)c2Cl)C(C)(C)C)cc1` (single isomer, unassigned), the Activity in assay [1] and in assay [2] was 0% throughout.
As for `Cc1ncsc1-c1ccc([C@H](C)NC(=O)[C@@H]2C[C@@H](O)CN2C(=O)[C@@H](NC(=O)CCCCCNC(=O)CC(=O)Nc2cccc(Sc3ncc(N4CCC(C)(N)CC4)nc3N)c2Cl)C(C)(C)C)cc1` (single isomer, unassigned), the Activity in assay [1] came out at 0%; in assay [2] it was 3%.
For the molecule `Cc1ncsc1-c1ccc([C@H](C)NC(=O)[C@@H]2C[C@@H](O)CN2C(=O)[C@@H](NC(=O)CCCCN2CCN(CCCCNC(=O)CCC(=O)Nc3cccc(Sc4ncc(N5CCC(C)(N)CC5)nc4N)c3Cl)CC2)C(C)(C)C)cc1` (single isomer, unassigned), the Activity was 0% in assay [1], 82% in assay [2] and 9% in assay [3].
On to `Cc1ncsc1-c1ccc([C@H](C)NC(=O)[C@@H]2C[C@@H](O)CN2C(=O)[C@@H](NC(=O)CCCCNC(=O)CC(=O)Nc2cccc(Sc3ncc(N4CCC(C)(N)CC4)nc3N)c2Cl)C(C)(C)C)cc1` (single isomer, unassigned), for which the Activity turned out to be 13% in assay [1] and 6% in assay [2].
Consider `Cc1ncsc1-c1ccc([C@H](C)NC(=O)[C@@H]2C[C@@H](O)CN2C(=O)[C@@H](NC(=O)CCCNC(=O)CC(=O)Nc2cccc(Sc3ncc(N4CCC(C)(N)CC4)nc3N)c2Cl)C(C)(C)C)cc1` (single isomer, unassigned), for which the figures for the Activity in assay [1] and in assay [2] were 9% and 7%, respectively.
Take `Cc1ncsc1-c1ccc([C@H](C)NC(=O)[C@@H]2C[C@@H](O)CN2C(=O)[C@@H](NC(=O)CCOCCOCCOCCNC(=O)CCC(=O)Nc2cccc(Sc3ncc(N4CCC(C)(N)CC4)nc3N)c2Cl)C(C)(C)C)cc1` (single isomer, unassigned): the Activity in assay [1] was found to be 32%; in assay [2], 87%; in assay [3], 85%.
Consider `Cc1ncsc1-c1ccc([C@H](C)NC(=O)[C@@H]2C[C@@H](O)CN2C(=O)[C@@H](NC(=O)COCCOCCOCCNC(=O)CCC(=O)Nc2cccc(Sc3ncc(N4CCC(C)(N)CC4)nc3N)c2Cl)C(C)(C)C)cc1` (single isomer, unassigned), for which the figures for the Activity in assay [1], in assay [2] and in assay [3] were 80%, > 95% and > 95%, respectively.
`Cc1ncsc1-c1ccc([C@H](C)NC(=O)[C@@H]2C[C@@H](O)CN2C(=O)[C@@H](NC(=O)COCCOCCOCCOCCNC(=O)CCC(=O)Nc2cccc(Sc3ncc(N4CCC(C)(N)CC4)nc3N)c2Cl)C(C)(C)C)cc1` (single isomer, unassigned): the Activity in assay [1] was 53%; in assay [2], > 95%; in assay [3], 95%.

(Values after ChEMBL document CHEMBL4616666, “Discovery of SHP2-D26 as a First, Potent, and Effective PROTAC Degrader of SHP2 Protein” (J Med Chem, 2020).)
